Experiments:
[1] = test system: human HBT 3477 breast cancer; details: 250 μg/mouse, nude mice; cited from earlier work
[2] = molecular target: Glucose regulated protein 78 kDa (GRP78), recombinant protein immobilised for SPR (UniProt P11021); experiment: SPR
HUVECs = experiment: Cell Death Detection ELISA; type: cell-based, human; details: 100 μM, 24 h
In short: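 HUVECs (passages 5–10) seeded at 1–1.5 × 10^4 cells/well and pre-starved 3 h in 2% FBS medium. Co-treated with 100 μM test peptide plus 15 ng/ml VEGF for 24 h. Apoptosis read as cytoplasmic histone-associated DNA fragments by photometric ELISA at 405 nm. Fold change taken against VEGF-only cells set as 1. Mean ± SEM, at least three independent experiments, ANOVA.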

Cell-surface GRP78 = details: ISM protein as ligand of cell-surface GRP78; cited from earlier work

Sequence of UniProt P11021 (P11021 19-654): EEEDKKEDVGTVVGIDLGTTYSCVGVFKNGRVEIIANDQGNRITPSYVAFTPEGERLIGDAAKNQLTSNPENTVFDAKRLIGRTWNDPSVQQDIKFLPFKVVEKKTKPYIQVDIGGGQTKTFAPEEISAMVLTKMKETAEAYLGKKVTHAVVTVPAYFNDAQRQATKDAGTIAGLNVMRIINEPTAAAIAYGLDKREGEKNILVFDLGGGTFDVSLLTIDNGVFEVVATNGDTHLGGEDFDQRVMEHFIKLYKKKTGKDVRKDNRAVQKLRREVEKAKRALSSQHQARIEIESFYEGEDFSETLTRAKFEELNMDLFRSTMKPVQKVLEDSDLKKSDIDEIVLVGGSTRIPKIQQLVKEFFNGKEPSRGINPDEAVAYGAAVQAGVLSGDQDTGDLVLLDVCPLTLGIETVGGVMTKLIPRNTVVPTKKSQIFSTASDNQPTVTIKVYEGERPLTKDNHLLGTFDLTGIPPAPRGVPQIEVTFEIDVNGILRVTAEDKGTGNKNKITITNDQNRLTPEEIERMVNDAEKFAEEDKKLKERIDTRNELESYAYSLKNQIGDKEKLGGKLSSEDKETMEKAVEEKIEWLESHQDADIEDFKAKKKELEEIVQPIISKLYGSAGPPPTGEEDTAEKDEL

## cilengitide
[1]
  suppression of tumor growth as single agent: ineffective

## BC71, cyclic peptide c[(bA)(k)RKD(2-D-Nal)]
[2]
  Kd: 211 µM

## cyclo(KRAAF) [GR35]
HUVECs
  proapoptotic activity towards HUVECs (in words): significantly reduced its proapoptotic activity

## cyclo(KRKDF) [GR16]
HUVECs; HUVECs, Cell Death Detection ELISA, Fig. 1a legend
  apoptosis, relative fold change: over 1.4

B1: ISM: secreted proapoptotic protein, high-affinity ligand of cell-surface GRP78 (protein, UniProt B1AKI9 30-464, looked up)
Isthmin-1: ADGPDAAAGNASQAQLQNNLNVGSDTTSETSFSLSKEAPREHLDHQAAHQPFPRPRFRQETGHPSLQRDFPRSFLLDLPNFPDLSKADINGQNPNIQVTIEVVDGPDSEADKDQHPENKPSWSVPSPDWRAWWQRSLSLARANSGDQDYKYDSTSDDSNFLNPPRGWDHTAPGHRTFETKDQPEYDSTDGEGDWSLWSVCSVTCGNGNQKRTRSCGYACTATESRTCDRPNCPGIEDTFRTAATEVSLLAGSEEFNATKLFEVDTDSCERWMSCKSEFLKKYMHKVMNDLPSCPCSYPTEVAYSTADIFDRIKRKDFRWKDASGPKEKLEIYKPTARYCIRSMLSLESTTLAAQHCCYGDNMQLITRGKGAGTPNLISTEFSAELHYKVDVLPWIICKGDWSRYNEARPPNNGQKCTESPSDEDYIKQFQEAREY
Cell-surface GRP78
  Kd: 0.0086 µM

— paper PMC6085501 (EBioMedicine, 2018)
